How the values were obtained:
Cannabinoid receptor 1 [1] = molecular target: Cannabinoid receptor 1 (Homo sapiens, UniProt P21554); assay: Displacement of [3H]CP-55940 from human CB1 receptor expressed in HEK293 cells; assay type: cell-based
Cannabinoid receptor 2 [2] = molecular target: T1, Cannabinoid receptor 2 (Homo sapiens, UniProt P34972); assay: Displacement of [3H]CP-55940 human CB2 receptor expressed in CHOK1 cells; assay type: cell-based, CHO-K1
How it was run: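 Human CB2 expressed in CHO cells. Values are the mean ± SEM of at least three determinations, derived by logistic curve fitting.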

[3] = Volume of distribution at steady state in Wistar rat at 1 mg/kg, iv; assay type: ADME, organism-based; parameters: dose 1 mg/kg, route intravenous; conditions: in vivo, read-out: Vdss
How it was run: (§1)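 Wistar rats dosed once iv at 1 mg/kg or orally at 3.4 mg/kg. Plasma parameters (half-life, steady-state volume of distribution, total clearance, AUC0-∞, Tmax, Cmax) were derived from the concentration–time profiles. Absolute oral bioavailability was calculated from the po and iv AUC0-∞.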

[4] = Total clearance in Wistar rat at 1 mg/kg, iv; assay type: ADME, organism-based; parameters: dose 1 mg/kg, route intravenous; conditions: in vivo; how it was run: as §1
Cytochrome P450 2C9 = Cytochrome P450 2C9 (Homo sapiens, UniProt P11712); assay: Inhibition of CYP2C9 in human liver microsomes; assay type: ADME, Microsome
Cytochrome P450 3A4 = Cytochrome P450 3A4 (Homo sapiens, UniProt P08684); assay: Inhibition of CYP3A4 in human liver microsomes; assay type: ADME, Microsome
Cannabinoid receptor 2 [5] = molecular target: T1, Cannabinoid receptor 2; assay: Agonist activity at human CB2 receptor expressed in CHOK1 cells assessed as reversal of forskolin-evoked cAMP accumulation relative to CP-55940; assay type: functional, cell-based; conditions: CHO-K1
How it was run: (§2)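 CHO cells expressing human CB2 were stimulated with forskolin, and agonist reversal of cyclic AMP accumulation was measured. Potency is given as mean ± SEM of 3–13 independent measurements. Emax is the maximal reversal, expressed as a percentage of the value obtained with a reference agonist.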

[6] = Half life in Wistar rat at 1 mg/kg, iv; assay type: ADME, organism-based; parameters: dose 1 mg/kg, route intravenous; conditions: in vivo, read-out: beta t1/2 (converted); how it was run: as §1
[7] = Tmax in Wistar rat at 3.4 mg/kg, po; assay type: ADME, organism-based; parameters: dose 3.4 mg/kg, route oral; conditions: in vivo; how it was run: as §1
Cytochrome P450 2E1 = Cytochrome P450 2E1 (Homo sapiens, UniProt P05181); assay: Inhibition of CYP2E1 in human liver microsomes; assay type: ADME, Microsome
[8] = AUC (0 to infinity) in Wistar rat at 3.4 mg/kg, po; assay type: ADME, organism-based; parameters: time infinity, dose 3.4 mg/kg, route oral; conditions: plasma; how it was run: as §1
Cytochrome P450 1A2 = molecular target: T2, Cytochrome P450 1A2 (Homo sapiens, UniProt P05177); assay: Inhibition of CYP1A2 in human liver microsomes; assay type: ADME, Microsome
T2 sequence (P05177 whole entry): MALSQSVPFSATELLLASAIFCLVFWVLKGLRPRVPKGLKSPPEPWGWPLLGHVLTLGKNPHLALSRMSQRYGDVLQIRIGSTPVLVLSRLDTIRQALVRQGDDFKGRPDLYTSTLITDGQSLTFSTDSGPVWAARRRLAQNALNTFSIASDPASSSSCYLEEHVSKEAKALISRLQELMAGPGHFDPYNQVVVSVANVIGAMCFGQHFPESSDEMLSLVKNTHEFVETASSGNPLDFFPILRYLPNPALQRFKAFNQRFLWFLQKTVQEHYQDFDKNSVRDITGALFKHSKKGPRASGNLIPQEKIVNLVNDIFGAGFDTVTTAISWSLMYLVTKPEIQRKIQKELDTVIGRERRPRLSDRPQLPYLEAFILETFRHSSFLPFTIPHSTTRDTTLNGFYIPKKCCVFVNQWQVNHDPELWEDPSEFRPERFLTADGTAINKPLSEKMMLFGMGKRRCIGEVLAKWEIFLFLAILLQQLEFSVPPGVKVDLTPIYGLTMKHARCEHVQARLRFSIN

Cannabinoid receptor 2 [9] = molecular target: T1, Cannabinoid receptor 2; assay: Agonist activity at human CB2 receptor expressed in CHOK1 cells assessed as reversal of forskolin-evoked cAMP accumulation; assay type: functional, cell-based, CHO-K1; how it was run: as §2
[10] = Cmax in Wistar rat at 3 mg/kg, po after 1 hr; assay type: ADME, organism-based; parameters: dose 3 mg/kg, route oral; conditions: in vivo
How it was run: (§3)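 Single oral dose of 3 mg/kg in Wistar rats. Plasma and brain concentrations were followed over time after dosing.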

Rattus norvegicus [11] = organism: Rattus norvegicus; assay: Antihyperalgesic activity in rat assessed as reversal of hyperalgesia; assay type: functional
How it was run: (§4)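 Rat model of neuropathic mechanical hyperalgesia with oral dosing. Read-out was paw withdrawal threshold of the ipsilateral paw, followed from 1 h after dosing, with 12 animals per group, as mean ± SEM. Groups were compared with vehicle by ANOVA and Tukey's HSD.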

Liver microsomes [12] = assay: Intrinsic clearance in rat liver microsomes; assay type: ADME, Microsome
[13] = Bioavailability in Wistar rat at 3.4 mg/kg, po; assay type: ADME, organism-based; conditions: in vivo; how it was run: as §1
Cytochrome P450 2C19 = Cytochrome P450 2C19 (Homo sapiens, UniProt P33261); assay: Inhibition of CYP2C19 in human liver microsomes; assay type: ADME, Microsome
[14] = Cmax in Wistar rat at 3.4 mg/kg, po; assay type: ADME, organism-based; parameters: dose 3.4 mg/kg, route oral; conditions: in vivo; how it was run: as §1
Cytochrome P450 2D6 = Cytochrome P450 2D6 (Homo sapiens, UniProt P10635); assay: Inhibition of CYP2D6 in human liver microsomes; assay type: ADME, Microsome
Cytochrome P450 2C8 = molecular target: T3, Cytochrome P450 2C8 (Homo sapiens, UniProt P10632); assay: Inhibition of CYP2C8 in human liver microsomes; assay type: ADME, Microsome
T3 sequence (P10632 whole entry): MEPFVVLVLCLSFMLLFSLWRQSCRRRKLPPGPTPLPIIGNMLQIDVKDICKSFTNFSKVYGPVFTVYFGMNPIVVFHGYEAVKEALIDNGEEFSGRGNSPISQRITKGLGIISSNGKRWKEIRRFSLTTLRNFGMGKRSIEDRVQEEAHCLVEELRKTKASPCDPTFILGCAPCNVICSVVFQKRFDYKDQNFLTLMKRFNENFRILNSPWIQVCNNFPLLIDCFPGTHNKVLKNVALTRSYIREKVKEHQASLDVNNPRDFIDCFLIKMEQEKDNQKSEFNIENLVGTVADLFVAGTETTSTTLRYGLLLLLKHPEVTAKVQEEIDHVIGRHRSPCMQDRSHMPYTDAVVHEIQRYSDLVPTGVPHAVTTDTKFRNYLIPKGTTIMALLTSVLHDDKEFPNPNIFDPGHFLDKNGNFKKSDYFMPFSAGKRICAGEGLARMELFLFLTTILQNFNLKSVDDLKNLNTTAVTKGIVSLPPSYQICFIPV

Cannabinoid receptor 1 [15] = molecular target: Cannabinoid receptor 1 (Rattus norvegicus, UniProt P20272); assay: Inhibition of rat CB1 receptor
Liver microsomes [16] = assay: Intrinsic clearance in human liver microsomes; assay type: ADME, Microsome
Brain = assay: Drug level in brain in Wistar rat after 4 hrs; assay type: ADME, tissue-based; conditions: in vivo; how it was run: as §3
Rattus norvegicus [17] = assay: Antihyperalgesic activity in rat assessed as reversal of hyperalgesia at 3 mg/kg, po after 1 hr; assay type: functional; how it was run: as §4
[18] = Partition coefficient, log P of the compound; assay type: physicochemical; conditions: octanol/water
[19] = AUC (0 to infinity) in Wistar rat at 1 mg/kg, iv; assay type: ADME, organism-based; parameters: time infinity, dose 1 mg/kg, route intravenous; conditions: plasma; how it was run: as §1
[20] = Plasma protein binding; assay type: ADME, cell-free; conditions: human, read-out: PPB

T1 sequence (P34972 whole entry): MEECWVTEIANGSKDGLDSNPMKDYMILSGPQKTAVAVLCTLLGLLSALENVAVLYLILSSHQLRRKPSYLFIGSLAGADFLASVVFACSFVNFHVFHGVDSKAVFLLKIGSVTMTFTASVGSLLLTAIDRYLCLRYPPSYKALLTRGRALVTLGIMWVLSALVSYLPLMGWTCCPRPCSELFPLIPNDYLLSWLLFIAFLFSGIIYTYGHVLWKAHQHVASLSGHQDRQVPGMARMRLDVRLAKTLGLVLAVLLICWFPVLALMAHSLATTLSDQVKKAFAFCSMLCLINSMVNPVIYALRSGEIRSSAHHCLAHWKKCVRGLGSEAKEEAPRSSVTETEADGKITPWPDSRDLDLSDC
Sequence of Cannabinoid receptor 1 (Homo sapiens, UniProt P21554) (P21554 whole entry): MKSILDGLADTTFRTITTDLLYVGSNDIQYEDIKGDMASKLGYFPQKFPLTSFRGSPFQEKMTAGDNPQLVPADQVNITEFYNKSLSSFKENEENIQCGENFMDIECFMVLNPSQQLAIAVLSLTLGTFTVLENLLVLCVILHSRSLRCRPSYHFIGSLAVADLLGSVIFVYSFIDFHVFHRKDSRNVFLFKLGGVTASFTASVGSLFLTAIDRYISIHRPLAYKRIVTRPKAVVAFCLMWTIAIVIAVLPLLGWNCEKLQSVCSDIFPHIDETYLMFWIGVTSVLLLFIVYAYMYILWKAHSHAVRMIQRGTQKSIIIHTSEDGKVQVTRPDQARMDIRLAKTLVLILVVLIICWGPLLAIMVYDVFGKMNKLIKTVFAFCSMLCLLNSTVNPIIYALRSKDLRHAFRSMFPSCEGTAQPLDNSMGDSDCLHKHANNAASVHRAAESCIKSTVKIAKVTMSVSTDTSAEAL
Sequence of Cannabinoid receptor 1 (Rattus norvegicus, UniProt P20272) (P20272 whole entry): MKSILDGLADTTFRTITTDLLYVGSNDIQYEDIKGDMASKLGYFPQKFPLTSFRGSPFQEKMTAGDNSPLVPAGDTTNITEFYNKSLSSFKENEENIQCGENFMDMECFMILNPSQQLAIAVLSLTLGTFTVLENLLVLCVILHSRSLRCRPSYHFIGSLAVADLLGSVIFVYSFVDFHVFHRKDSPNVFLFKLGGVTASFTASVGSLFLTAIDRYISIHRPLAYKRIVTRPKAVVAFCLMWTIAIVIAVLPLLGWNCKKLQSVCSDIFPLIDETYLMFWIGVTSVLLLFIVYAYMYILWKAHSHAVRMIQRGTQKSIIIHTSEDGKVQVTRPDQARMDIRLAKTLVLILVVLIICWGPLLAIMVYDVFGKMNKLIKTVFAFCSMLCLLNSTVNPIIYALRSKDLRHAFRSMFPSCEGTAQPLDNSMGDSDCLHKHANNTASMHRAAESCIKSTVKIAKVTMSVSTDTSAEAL
Sequence of Cytochrome P450 2C9 (P11712 whole entry): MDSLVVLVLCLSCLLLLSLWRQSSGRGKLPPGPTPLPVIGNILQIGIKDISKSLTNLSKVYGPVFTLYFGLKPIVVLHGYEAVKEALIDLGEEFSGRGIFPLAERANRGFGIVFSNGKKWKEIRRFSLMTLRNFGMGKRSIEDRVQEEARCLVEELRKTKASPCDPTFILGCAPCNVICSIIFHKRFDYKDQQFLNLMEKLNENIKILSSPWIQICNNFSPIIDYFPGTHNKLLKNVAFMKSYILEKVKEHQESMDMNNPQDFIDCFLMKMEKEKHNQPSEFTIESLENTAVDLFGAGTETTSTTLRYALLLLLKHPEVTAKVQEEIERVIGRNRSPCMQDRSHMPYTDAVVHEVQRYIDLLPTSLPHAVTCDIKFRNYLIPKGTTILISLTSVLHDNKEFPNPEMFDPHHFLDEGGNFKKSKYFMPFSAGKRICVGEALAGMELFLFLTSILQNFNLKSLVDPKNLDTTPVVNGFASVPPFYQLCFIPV
Sequence of Cytochrome P450 3A4 (P08684 whole entry): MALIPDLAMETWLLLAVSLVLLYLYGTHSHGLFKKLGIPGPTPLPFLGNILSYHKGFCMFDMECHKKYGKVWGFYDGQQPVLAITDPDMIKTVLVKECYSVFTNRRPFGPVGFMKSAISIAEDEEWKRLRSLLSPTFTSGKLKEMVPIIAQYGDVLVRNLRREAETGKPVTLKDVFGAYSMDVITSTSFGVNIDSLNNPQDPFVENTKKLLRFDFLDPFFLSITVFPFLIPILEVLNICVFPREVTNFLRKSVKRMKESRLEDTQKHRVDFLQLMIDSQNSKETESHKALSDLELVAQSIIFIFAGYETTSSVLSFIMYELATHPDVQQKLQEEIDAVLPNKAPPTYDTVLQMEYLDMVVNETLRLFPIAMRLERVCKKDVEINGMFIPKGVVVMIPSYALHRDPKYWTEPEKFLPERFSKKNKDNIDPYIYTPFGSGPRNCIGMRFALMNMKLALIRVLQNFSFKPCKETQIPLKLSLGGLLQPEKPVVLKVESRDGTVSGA
Sequence of Cytochrome P450 2C19 (P33261 whole entry): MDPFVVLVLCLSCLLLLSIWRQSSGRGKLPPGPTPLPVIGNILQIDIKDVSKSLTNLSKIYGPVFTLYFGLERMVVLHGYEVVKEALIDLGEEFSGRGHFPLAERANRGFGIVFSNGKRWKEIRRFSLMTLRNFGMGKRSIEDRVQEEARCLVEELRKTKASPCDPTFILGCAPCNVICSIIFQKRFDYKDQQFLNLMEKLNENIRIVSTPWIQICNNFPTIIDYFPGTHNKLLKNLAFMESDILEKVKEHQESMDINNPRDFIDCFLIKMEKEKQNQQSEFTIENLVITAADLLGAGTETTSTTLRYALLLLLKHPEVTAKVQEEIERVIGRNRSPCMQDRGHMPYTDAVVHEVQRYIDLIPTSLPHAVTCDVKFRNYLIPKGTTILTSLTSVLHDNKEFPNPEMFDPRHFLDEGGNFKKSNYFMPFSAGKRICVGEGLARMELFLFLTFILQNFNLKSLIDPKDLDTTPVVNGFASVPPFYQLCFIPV
Sequence of Cytochrome P450 2E1 (P05181 whole entry): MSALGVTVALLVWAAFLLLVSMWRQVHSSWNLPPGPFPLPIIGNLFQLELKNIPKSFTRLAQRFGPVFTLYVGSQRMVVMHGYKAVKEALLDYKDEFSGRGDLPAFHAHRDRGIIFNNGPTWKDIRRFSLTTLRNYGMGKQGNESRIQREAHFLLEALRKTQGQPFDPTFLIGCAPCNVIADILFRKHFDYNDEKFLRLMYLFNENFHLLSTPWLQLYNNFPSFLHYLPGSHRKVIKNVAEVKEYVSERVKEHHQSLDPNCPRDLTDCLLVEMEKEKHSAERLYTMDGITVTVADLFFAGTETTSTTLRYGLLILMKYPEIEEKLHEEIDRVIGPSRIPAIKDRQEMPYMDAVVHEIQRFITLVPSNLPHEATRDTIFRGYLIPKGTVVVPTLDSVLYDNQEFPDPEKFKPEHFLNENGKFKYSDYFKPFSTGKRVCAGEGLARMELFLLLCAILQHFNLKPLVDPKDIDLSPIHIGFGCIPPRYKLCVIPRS
Sequence of Cytochrome P450 2D6 (P10635 whole entry): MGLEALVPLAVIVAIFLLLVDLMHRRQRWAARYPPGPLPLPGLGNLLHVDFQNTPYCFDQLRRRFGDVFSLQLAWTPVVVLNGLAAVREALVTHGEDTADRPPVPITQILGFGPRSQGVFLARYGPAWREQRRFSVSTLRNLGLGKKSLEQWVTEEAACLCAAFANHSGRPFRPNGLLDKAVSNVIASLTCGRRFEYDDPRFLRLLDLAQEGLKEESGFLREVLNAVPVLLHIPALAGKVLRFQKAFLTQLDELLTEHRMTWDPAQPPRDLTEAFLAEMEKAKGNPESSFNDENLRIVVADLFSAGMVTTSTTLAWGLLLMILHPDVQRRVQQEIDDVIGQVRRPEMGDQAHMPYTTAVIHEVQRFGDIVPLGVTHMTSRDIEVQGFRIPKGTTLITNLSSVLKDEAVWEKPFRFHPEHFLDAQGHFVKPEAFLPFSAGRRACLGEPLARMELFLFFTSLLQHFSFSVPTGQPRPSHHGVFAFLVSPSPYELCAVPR

Compound `CCCCCCOc1ccc(C(=O)c2cccc3ccccc23)c2ccccc12` has an IC50 (Cannabinoid receptor 1 [1]) of 0.16 µM and an IC50 (Cannabinoid receptor 2 [2]) of 0.66 µM.
In the case of `CCCCOc1ccc(C(=O)c2cccc3ccccc23)c2ccccc12`, the IC50 (Cannabinoid receptor 1 [1]) is reported as 0.048 µM and the IC50 (Cannabinoid receptor 2 [2]) is reported as 0.085 µM.
`CCCCCOc1ccc(C(=O)c2cccc3ccccc23)c2ccccc12` gave a Vd [3] of 9.6 L/kg, a clearance [4] of 0.48 L/h/kg and an IC50 (Cytochrome P450 2C9) of 80.8 µM. The IC50 (Cytochrome P450 3A4) was > 200 µM, the Emax (Cannabinoid receptor 2 [5]) was 88.4% and the IC50 (Cannabinoid receptor 2 [2]) was 0.098 µM. The half-life [6] was 64.6 h, the Tmax [7] was 1 h and the IC50 (Cytochrome P450 2E1) was > 200 µM. For the same compound, the AUC(0-inf) [8] was 8.39 µM·h, the IC50 (Cytochrome P450 1A2) was > 200 µM and the EC50 (Cannabinoid receptor 2 [9]) was 0.0279 µM. The Cmax [10] was 1.13 µM, the D50 (Rattus norvegicus [11]) was 0.17 mg/kg and the CL (Liver microsomes [12]) was < 5 µL/min. The bioavailability [13] was 43%, the IC50 (Cytochrome P450 2C19) was > 200 µM and the Cmax [14] was 1.6 µM. For the same compound, the IC50 (Cytochrome P450 2D6) was > 200 µM, the IC50 (Cytochrome P450 2C8) was > 200 µM and the IC50 (Cannabinoid receptor 1 [15]) was 0.022 µM. The CL (Liver microsomes [16]) was < 5 µL/min, the Drug uptake (Brain) was 0.24 µmol/kg and the Activity (Rattus norvegicus [17]) was 90%. For the same compound, the logP [18] was 6.85, the AUC(0-inf) [19] was 5.72 µM·h and the fraction unbound [20] was < 0.01.
`CCCCCNc1ccc(C(=O)c2cccc3ccccc23)c2ccccc12` gave an IC50 (Cannabinoid receptor 1 [1]) of 0.025 µM and an IC50 (Cannabinoid receptor 2 [2]) of 0.12 µM.
`O=C(c1cccc2ccccc12)c1ccc(OCCc2ccccc2)c2ccccc12` gave an IC50 (Cannabinoid receptor 1 [1]) of 0.93 µM and an IC50 (Cannabinoid receptor 2 [2]) of 2 µM.
Compound `CCCCCCC(C)(C)c1ccc([C@@H]2C[C@H](O)CC[C@H]2CCCO)c(O)c1` [CP-55940] has an Emax (Cannabinoid receptor 2 [5]) of 100% and a D50 (Rattus norvegicus [11]) of 0.08 mg/kg.
Compound `Cc1c(C(=O)c2cccc3ccccc23)c2cccc3c2n1[C@H](CN1CCOCC1)CO3` [WIN-552122] has an Emax (Cannabinoid receptor 2 [5]) of 96.9% and a D50 (Rattus norvegicus [11]) of 0.52 mg/kg.
With `CCCOc1ccc(C(=O)c2cccc3ccccc23)c2ccccc12` the IC50 (Cannabinoid receptor 1 [1]) was 0.3 µM and the IC50 (Cannabinoid receptor 2 [2]) was 0.09 µM.

— ChEMBL document CHEMBL1148711, “Naphthalen-1-yl-(4-pentyloxynaphthalen-1-yl)methanone: a potent, orally bioavailable human CB1/CB2 dual agonist with antihyperalgesic properties and restricted central nervous system penetration” (J Med Chem, 2007)
